The structures appear in SMILES notation. Calls of active or inactive are those of the source. The calls are words filed in the database; no cut-off is given here.

The species entered for experiment [1] is Mus musculus. The experiment is described as follows: Activation of Wnt3a/beta-catenin in mouse 3T3L1 cells assessed as increase in SIRT1 mRNA expression at 20 uM by qRT-PCR analysis. In kind it is cell-based. The procedure, abridged: (§1)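 3T3-L1 cells differentiated with IBMX/dexamethasone/insulin media with or without 20 µM compound over the differentiation period. RNA extracted with TRIZOL, 500 ng reverse-transcribed to cDNA, then quantitative real-time PCR. Three independent experiments run in triplicate, mean ± SD, one-way ANOVA with Bonferroni posttest.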
Background: In qPCR the cycle at which signal appears reflects the starting amount.

For experiment [2], the species on record is Mus musculus. The experiment is described as follows: Activation of Wnt3a/beta-catenin in differentiated mouse 3T3L1 cells assessed as down-regulation of PPARgamma mRNA expression at 20 uM by qRT-PCR analysis. The procedure, abridged:
as §1

In experiment [3] the test system is Syrian golden hamster. Kind of experiment: Anti-dyslipidemic activity in high fat diet-induced dyslipidemia Syrian Golden hamster model assessed as decrease in serum ALT levels at 100 mg/kg, po administered for 1 week followed by overnight fasting post last dose by clinical bio-analyzer analysis. In kind it is functional, organism-based. The note with it: Mesocricetus auratus. The procedure, abridged:
(§2)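 Male Syrian golden hamsters (8–10 wk, 100–120 g), 4 per group, given 45% kcal HFD for 4 days, then 100 mg/kg p.o. in 0.5% NaCMC daily for one week alongside HFD. Blood taken from retro-orbital plexus after overnight fast. TG, HDL, LDL, ALT, AST measured on a clinical bio-analyzer and NEFA by kit. Mean ± SEM, one-way ANOVA with Bonferroni.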

The species named for experiment [4] is Mus musculus. Kind of experiment: Activation of Wnt3a/beta-catenin in mouse 3T3L1 cells assessed as down-regulation of FAS expression at 20 uM after 2 to 6 days in presence of FH353 by Western blot analysis. The class given is cell-based.
The subject of another experiment is C3H 10T1/2. Kind of experiment: Anti-adipogenic activity in mouse C3H10T1/2 cells assessed as reduction in lipid accumulation at early differentiation stage at 20 uM measured up to 3 days by Oil Red O absorbance method. In kind it is functional, cell-based. The gist of the method:
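3T3-L1 or C3H10T1/2 cells given 20 µM compound with differentiation media for different time periods. Oil red O stain extracted from accumulated lipid with isopropanol and absorbance read at 492 nm. n=3, mean ± SD, Student t test against MDI+ group.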

The species named for experiment [5] is Mus musculus. The experiment is described as follows: Activation of Wnt3a/beta-catenin in differentiated mouse 3T3L1 cells assessed as down-regulation of C/EBPalpha protein expression at 20 uM after 16 to 24 hrs by Western blot analysis. The gist of the method:
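3T3-L1 preadipocytes grown to confluence in high-glucose DMEM/10% FBS, then given differentiation media (0.5 mM IBMX, 5 µg/ml insulin, 250 nM dexamethasone) with or without 20 µM compound. Protein isolated at set time points, lysed with protease/phosphatase inhibitors, BCA-quantified, resolved by 8–12% SDS-PAGE, immunoblotted with ECL detection. β-actin loading control, densitometry normalized to actin, n=3.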
For orientation: A western blot detects proteins with antibodies after separation by electrophoresis.

The species named for experiment [6] is Mus musculus. Kind of experiment: Activation of Wnt3a/beta-catenin in mouse 3T3L1 cells assessed as down-regulation of AP2 expression at 20 uM after 2 to 6 days in presence of FH353 by Western blot analysis.
The test system of experiment [7] is Syrian golden hamster. Kind of experiment: Anti-adipogenic activity in high fat diet-induced dyslipidemia Syrian Golden hamster model assessed as decrease in PPARgamma levels in eWAT at 100 mg/kg, po administered for 1 week by Western blot analysis. In kind it is functional, organism-based. The note with it: Mesocricetus auratus. The gist of the method: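 Male Syrian golden hamsters (8–10 wk, 100–120 g) fed 45% kcal HFD for 4 days, then dosed orally at 100 mg/kg in 0.5% NaCMC for one week, n=4 per group. Fenofibrate 100 mg/kg p.o. used as positive control. Epididymal WAT proteins Western blotted, three independent experiments.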

Experiment [8] concerns 3T3-L1. The experiment is described as follows: Cell cycle arrest in mouse 3T3L1 cells assessed as reduction in accumulation at S phase at 10 to 20 uM after 16 hrs by propidium iodide-staining based flow cytometry. The class given is functional. The gist of the method:
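Confluent 3T3-L1 preadipocytes given differentiation medium (0.5 mM IBMX, 5 µg/ml insulin, 250 nM dexamethasone) with 10 or 20 µM for 16 and 24 hr. Cells trypsinized, fixed in ice-cold 70% ethanol for 2 hr, stained with propidium iodide (40 µg/ml in RNase A buffer, 30 min, room temperature). Flow cytometry gave the fractions in G1, S and G2/M; three independent experiments.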
A general note: A flow cytometer gives signals particle by particle.

Experiment [9] concerns Syrian golden hamster. The experiment is described as follows: Induction of reverse cholestrol transport in high fat diet-induced dyslipidemia Syrian Golden hamster model assessed as reduction in eWAT to body weight ratio at 100 mg/kg, po administered for 1 week. In kind it is functional, organism-based. The note with it: Mesocricetus auratus. The gist of the method: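 Male Syrian Golden hamsters on 45% kCal HFD, dosed 100 mg/kg p.o. in 0.5% NaCMC for one week, 4 per group. Food intake and body weight recorded daily. At the end, animals were saline-perfused and liver and eWAT were excised and weighed. Paraffin sections stained with H&E and imaged at 20x.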

For experiment [10], the system named is Syrian golden hamster. Kind of experiment: Anti-dyslipidemic activity in high fat diet-induced dyslipidemia Syrian Golden hamster model assessed as reduction in serum LDL levels at 100 mg/kg, po administered for 1 week followed by overnight fasting post last dose by clinical bio-analyzer analysis. The settings on record: Mesocricetus auratus. In kind it is functional, organism-based. The procedure, abridged: as §2

Experiment [11] has as its system Syrian golden hamster. The experiment is described as follows: Anti-dyslipidemic activity in high fat diet-induced dyslipidemia Syrian Golden hamster model assessed as decrease in serum AST levels at 100 mg/kg, po administered for 1 week followed by overnight fasting post last dose by clinical bio-analyzer analysis. In kind it is functional, organism-based. The note with it: Mesocricetus auratus. The procedure, abridged:
as §2

For experiment [12], the system named is 3T3-L1. The experiment is described as follows: Anti-adipogenic activity in mouse 3T3L1 cells assessed as inhibition of adipogenesis after 20 mins by Oil Red O staining based assay. In kind it is functional, cell-based. The note with it: 3T3-L1, 20 min. The procedure, abridged: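 3T3-L1 preadipocytes differentiated with compound at 0.1, 1, 3, 10, 30, 100 and 300 µM. Oil red O absorbance read at 492 nm, concentrations log-transformed and fitted by non-linear regression to give IC50. Two to three independent experiments, mean ± SEM.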

For experiment [13], the species on record is Mus musculus. The experiment is described as follows: Activation of Wnt3a/beta-catenin in mouse 3T3L1 cells assessed as down-regulation of C/EBPalpha expression at 20 uM after 2 to 6 days in presence of FH353 by Western blot analysis. In kind it is cell-based.
The species entered for experiment [14] is Mus musculus. Kind of experiment: Activation of Wnt3a/beta-catenin in mouse 3T3L1 cells assessed as down-regulation of cyclinD3 expression at 20 uM after 16 to 24 hrs in presence of FH353 by Western blot analysis. The class given is cell-based. The gist of the method: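 Confluent 3T3-L1 cells given differentiation media (IBMX/insulin/dexamethasone) with 20 µM compound, with or without the β-catenin/TCF inhibitor FH353 (10 µM). Proteins isolated at 16 and 24 h and Western blotted after SDS-PAGE and nitrocellulose transfer. Blocking in 5% milk/TBS-T, primary antibody overnight at 4 °C, chemiluminescent detection, β-actin control, three independent experiments.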

Experiment [15] has as its system Syrian golden hamster. The experiment is described as follows: Induction of reverse cholestrol transport in high fat diet-induced dyslipidemia Syrian Golden hamster model assessed as increase in ABCA1 mRNA expression in eWAT at 100 mg/kg, po administered for 1 week by qRT-PCR analysis. The class given is functional, organism-based. The settings on record: Mesocricetus auratus.

The species named for experiment [16] is Mus musculus. Kind of experiment: Activation of Wnt3a/beta-catenin in mouse 3T3L1 cells assessed as down-regulation of CDK6 expression at 20 uM after 16 to 24 hrs by Western blot analysis. In kind it is cell-based. The procedure, abridged: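 3T3-L1 cells given MDI differentiation media (0.5 mM IBMX, 5 µg/ml insulin, 250 nM dexamethasone) with or without 20 µM compound. Proteins isolated at 16 and 24 h and probed by Western blot for CDK2, CDK4, CDK6, cyclin D1 and D3. Densitometry normalized to actin, n=3, mean ± SD, Student t test.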

As usually defined, the IC50 is the concentration that gives 50% inhibition. Consider `Cc1ccc(S(=O)(=O)N(Cc2cn(Cc3cccc(F)c3F)nn2)Cc2cn(S(=O)(=O)c3ccc(C)cc3)c3ccccc23)cc1`, for which the outcome in the experiment listed under Mus musculus [1], in the experiment filed under Mus musculus [2], in the experiment on Syrian golden hamster [3], with C3H 10T1/2, in the experiment filed under Mus musculus [5] and in the experiment with Syrian golden hamster [7] was Active. Moreover, the outcome in the experiment with 3T3-L1 [8], in the experiment on Syrian golden hamster [9], with Syrian golden hamster [10], with Syrian golden hamster [11], with Syrian golden hamster [15] and in the experiment filed under Mus musculus [16] was Active. The outcome in the experiment filed under Mus musculus [4], in the experiment filed under Mus musculus [6], in the experiment filed under Mus musculus [13] and in the experiment listed under Mus musculus [14] was inactive. In addition, the IC50 in the experiment on 3T3-L1 [12] amounted to 1.7 µM.

These data come from ChEMBL document CHEMBL4138193, “Novel indole and triazole based hybrid molecules exhibit potent anti-adipogenic and antidyslipidemic activity by activating Wnt3a/β-catenin pathway” (Eur J Med Chem, 2018).
